PolyA inh: yeast polyadenylation inhibition. S. cerevisiae SKY197-pL101 polyadenylation reporter, beta-gal luminescence; efflux-impaired pdr1/pdr3 knockout yeast; score 100 = 6 SD above DMSO. activity score, % at 12 µM. actives 0.02% (n = 300,000). AID 1875;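 active means lowest replicate activity score at least 50, where 100 means six control SD above control mean; inconclusive means lowest score under 50 but half or more replicates reach 50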;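 further: yeast exposed to compound for 9 h at 30 °C; higher score means more reporter readthrough which indicates perturbed polyadenylation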
PERK inhibitor: inhibitors of human PERK kinase; inhibition, % at 5.6 µM; CHO PERK-DD fusion, SEAP luminescence translation reporter; actives 0.17% (n = 220,000);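 active means inhibition above the mean inhibition of all tested compounds plus 3 SD, set separately per screening campaign, cut at about 2.9% in these data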;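 further: PERK kinase domain activated by AP20187 dimerizer at 100 nM; 0% = DMSO with dimerizer and 100% = rapamycin at 8.4 µM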
Hsp70 act: transcriptional activators of Hsp70; HeLa Hsp70 promoter luciferase reporter, luminescence; scaled: vehicle 0, proteasome-inhibitor control 100%; activation, % at 10 µM; actives 0.04% (n = 200,000);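 active means activation above the mean across all tested compounds plus 3 SD, cutoff set per campaign, cut at about 5.5% in these data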;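 further: 100% = MG132 at 30 µM as the positive control and 0% = DMSO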
STAT3 act: increases IL-6 driven STAT3 reporter signal; U3A cells, IL-6 STAT3-luciferase reporter, luminescence; 100% = signal with IL-6 EC80 alone; AID 871; activation (% of control), % at 5.6 µM; actives 0.91% (n = 190,000);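 active means activation above the screen-wide mean of compound activation plus 3 SD, cut at about 130% in these data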;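 further: 0% = background luminescence of wells with medium and substrate only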
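Detection: reporter luminescence signal / Assay system: STAT1-lacking human U3A cells, STAT3 luciferase reporter / Incubation: compound pre-incubation 1 h before IL-6, then 6 h stimulation at 37 °C / Control set: IL-6-only high control / Read-out: % activation relative to IL-6 control / Probe or stimulus: Interleukin-6, 33 ng/mL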
HSF1 inh: HSF1 inhibition. NIH3T3-HGL HSE-luciferase, MG132-induced, luminescence 8 h; active compounds read low. actives 0.77% (n = 300,000). activity change, negative = inhibition, % at 7.5 µM (by protocol);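 active means more than half of replicate wells show activity change below -50%, luminescence cut by over half; inconclusive means some wells, but at most half, below -50%; inactive means no replicate well below -50%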;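 further: luciferase reports HSF-1 transcriptional activity via heat shock element; 0% = median of DMSO wells and -100% = zero luminescence signal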
AHR act: activates the human aryl hydrocarbon receptor. P35869. AHR-responsive luciferase reporter cells, luminescence. activation, % at 5 µM. actives 2.5% (n = 320,000). AID 2796; in the data active means activation above about 47%;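 further: 0% = vehicle wells and 100% = reference agonist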
Numbers without * were called inactive; ? = inconclusive; . = no result given. The list is not random: actives were taken first. Their share in the collection is about 3.6%.

SMILES	PolyA inh	PERK inhibitor	Hsp70 act	STAT3 act	HSF1 inh	AHR act
Cc1noc(C)c1COc1ccc(C(=O)OCC(=O)NCCN2C(=O)CSC2=O)cc1	0.1	1.1	-0.4	103.0	-5.3	-0.5
Cc1ccc(C(=O)N2CCN(CCNC(=O)C(=O)NCc3ccc(Cl)cc3)CC2)cc1	-12.2	.	.	.	3.7	5.8
CC(C)C(=O)N=c1sc2cc(F)cc(F)c2n1C	14.7	2.0	-0.3	85.9	3.4	36.7
Cc1ccc(C)c(OCC(=O)NNC(=O)CCN2CCN(c3ccccc3)CC2)c1	.	.	.	.	.	-1.2
O=C(c1ccco1)N(CC1CCCO1)c1nc(-c2ccccc2)cs1 (configuration not stated)	-29.3	-0.8	-0.1	104.0	3.1	20.1
CC1Oc2ccccc2N(Cc2ccc(F)cc2)C1=O (configuration not stated)	-8.2	.	.	.	2.4	0.7
CCCSc1nnc2n(C)c(=O)c3c4c(sc3n12)CCC4	-4.9	-0.7	0.0	97.9	6.6	77.6*
CCc1ccc(N(C(=O)c2csnn2)C(C(=O)NC(C)(C)CC)c2ccccn2)cc1 (configuration not stated)	0.4	0.1	-0.1	115.5	23.1	12.1
CCCCOc1ccc(C(=O)NCC(=O)NC2CCCCC2)cc1	.	.	.	.	.	1.2
Cc1cc(C)c2nc3sc(C(=O)N4CCOCC4)c(N)c3cc2c1	-11.8	0.1	.	.	-33.4	72.2*
CCC1CCCCN1S(=O)(=O)c1ccc(NC(=O)c2nc(S(C)(=O)=O)ncc2Cl)cc1 (configuration not stated)	-32.1	.	.	.	-83.6*	-2.3
Cc1cc(C)cc(NC(=S)N2CCC(NC(=O)C3CC3)CC2)c1	-14.1	.	.	.	2.3	0.2
COc1ccccc1C(=O)NNC(=S)NC(=O)c1sc2ccccc2c1Cl	?	1.9	0.1	114.7	-4.7	47.6*
Cc1nn(-c2ccccc2)c(N)c1N=Nc1ccc2ccccc2c1	-6.8	0.3	0.0	107.3	41.0	154.7*
COc1cccc(-c2nnc(-c3ccco3)o2)c1	2.1	0.4	0.0	95.7	43.0	51.3*
Cc1ccc2c(C(=O)CN3CCN(C4CCCCC4)CC3)c(C)[nH]c2c1	-5.6	-0.2	-0.5	95.3	-4.2	19.5
O=C(Nc1cc(Cl)ccc1Oc1ccccc1)c1ccc(F)cc1	9.7	0.5	-0.3	102.8	0.9	3.8
Cc1cccc(OCC(=O)N/N=C\c2cn(C)c3ccccc23)c1	-14.7	0.2	-0.1	96.8	4.2	72.3*
O=c1ccc(Cl)nn1-c1ccccc1	-13.2	.	.	.	-1.4	1.4
O=c1c(Cl)c(N/N=C/c2ccc(Cl)cc2)cnn1-c1ccccc1	-8.6	-0.6	-0.5	126.1	11.3	49.6*
O=C1OC(c2ccc(Br)cc2)=N/C1=C\N1CCCCC1	-3.9	-0.4	-0.2	98.8	32.4	63.0*
COc1ccc(C)cc1-n1nnnc1SCC1CCCO1 (configuration not stated)	-8.0	-0.8	0.7	102.3	-1.1	-3.1
CCOC(=O)C1=C(O)c2ccccc2C(=O)/C1=C\c1ccc(C)cc1	.	-0.4	-0.3	134.0*	.	37.4
NS(=O)(=O)c1ccc(CCNC(=O)COC(=O)C2CCCN2C(=O)c2cccs2)cc1 (configuration not stated)	-0.8	3.3*	-0.2	91.4	-6.5	-0.8
Cc1nnc(NC(=O)c2sc3ccccc3c2Cl)s1	-7.3	-0.2	-0.3	44.8	10.8	47.7*
SMILES	PolyA inh	PERK inhibitor	Hsp70 act	STAT3 act	HSF1 inh	AHR act
CC(=O)COc1ccccc1OC(=O)c1ccco1	23.0	0.2	-0.3	100.2	-51.1*	-1.0
COCCCN=C1NN=C(c2cc(C)n(-c3ccccc3F)c2C)CS1	-7.9	2.1	1.1	58.0	-41.7	-3.5
Cc1ccc(-n2nc(C)cc2Nc2ncc(Cl)cc2Cl)cc1	-46.4	0.4	-0.5	134.5*	5.5	44.3
CCCSc1nnc2nc3c(nn12)c1ccccc1n3C	-6.0	-0.2	0.1	99.1	0.5	49.9*
COc1ccc(C2Nc3cc(OC)ccc3-n3cccc32)cc1 (configuration not stated)	0.4	-0.8	.	.	21.3	60.3*
Cc1ccc(C(=O)N/N=C/c2ccc(-c3cccc(Cl)c3)o2)cn1	-9.6	0.3	.	.	-1.1	9.9
COc1ccccc1N(Cc1cc(=O)[nH]c2ccccc12)C(=O)c1ccccc1	-2.2	-1.2	.	.	0.9	1.4
COc1nnc(-c2ccc(N3CCCCC3)c(NC(C)=O)c2)c2ccccc12	-2.7	-1.2	-0.2	95.2	-0.4	77.7*
O=C(N/N=C/c1ccc(F)cc1)c1ccc(OCc2ccccc2)cc1	-5.7	0.5	.	.	-75.0*	-1.3
O=C(N/N=C/c1ccccc1OC(=O)c1ccc2c(c1)OCO2)c1cccc(F)c1	-0.2	0.2	-0.1	99.5	6.0	5.8
COc1ccc(Nc2nc(OC)nc(N3CCOCC3)n2)cc1	-4.4	-0.5	0.5	81.6	0.0	51.3*
COc1ccccc1C(=O)NCC(=O)N/N=C/c1ccc2c(c1)OCO2	-15.2	.	.	.	-73.2*	-3.0
CCCCCCCC(=O)N1c2ccccc2NC(=O)C1CC(=O)Nc1ccc(C(=O)O)cc1 (configuration not stated)	-3.5	0.3	.	.	0.2	4.7
C/C(=N\Nc1nc2ccccc2[nH]1)c1ccc(Cl)s1	-13.4	-0.4	-0.3	103.2	9.8	72.9*
COc1ccc(NC(=O)Nc2nnc(-c3ccncc3)s2)cc1	6.8	0.4	-0.1	88.3	1.7	-1.2
Cc1ccccc1Cn1nnc(-c2ccc(F)cc2)n1	22.3	.	.	.	8.2	-0.9
c1ccc2c(c1)nc(NC1CCCCC1)c1nncn12	?	-1.0	-0.2	135.7*	-7.7	12.8
CC(=O)Nc1ccc(S(=O)(=O)NCCC(=O)NCCCc2ccccc2)cc1	.	.	.	.	.	-2.0
N#Cc1ccccc1OCC(=O)N(Cc1nnc(-c2ccccc2Cl)o1)C1CC1	16.2	.	.	.	3.0	7.4
CC(C)COC(=O)COc1cc(Cl)c(Cl)cc1Cl	.	.	.	.	.	-0.6
O=C(O)[C@H](Cc1ccccc1)N1Cc2ccccc2C1=O	-10.9	0.2	0.1	108.0	4.5	0.6
CCCS(=O)(=O)n1nc(-c2ccc(OC)cc2OC)cc1N	-5.2	0.9	-0.2	96.6	7.4	62.2*
COc1ccccc1NC(=O)C(=O)Nc1ccccn1	15.5	0.6	-0.2	141.4*	28.1	39.3
O=C(NCCN1CCN(c2ccccc2)CC1)c1cccn2c(=O)c3cc(Cl)ccc3nc12	7.2	-0.3	-0.2	113.6	-5.8	94.2*
Nc1ccccc1-c1nc2ccccc2[nH]1	12.8	0.6	0.8	96.2	20.6	55.1*

Assay outcomes: PubChem, several laboratories
